# Unmarked numbers belong to inactive results.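 Rule for the calls: active = inhibition of 30% or more at any tested concentration; inactive = the rest.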
# Test system: M18 aspartyl aminopeptidase (Plasmodium falciparum 3D7)
# Assay: PfM18AAP inhibitors, dose response, counter-screen for PfM1 aminopeptidase inhibitor project, biochemical, QFRET fluorogenic substrate (AID 588687)
# Conditions: recombinant PfM18AAP, H-Glu-NHMec fluorogenic cleavage; series mostly up to 100 µM; inhibition: at the top concentration
# Outline: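 System: recombinant P. falciparum PFM18AAP enzyme. Times: reaction time 90 min, room temperature. Dosing: 10 twofold doses, top 100 µM, 2% DMSO. Signal: fluorescence of released leaving group, excitation 370 nm, emission 460 nm. Also added: H-Glu-NHMec fluorogenic peptide substrate at 0.1 mM final.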
row,SMILES,inhibition [%]
1,COc1ccc(-c2ccc(S(=O)(=O)N3CCC(C(=O)NCc4ccc5c(c4)OCO5)CC3)s2)cc1,-48
2,O=C(NCc1ccc2c(c1)OCO2)C1CCN(S(=O)(=O)c2ccc(-c3cccc(F)c3)s2)CC1,-10.5
3,CC[C@H](C)[C@H](NC(=O)c1ccc(C(C)(C)C)cc1)C(=O)NCc1ccc(C(F)(F)F)cc1,-25.8
4,CC(=O)Nc1cccc(-c2ccc(S(=O)(=O)N3CCC(C(=O)NCc4ccc5c(c4)OCO5)CC3)s2)c1,17
5,CN(C)c1ccc(CNC(=O)C2CCN(S(=O)(=O)c3ccc(Br)s3)CC2)cc1,19.9
6,O=C(NCc1ccc2c(c1)OCO2)C1CCN(S(=O)(=O)c2ccc(-c3ccc(F)cc3)s2)CC1,16.3
7,CC[C@H](C)[C@H](NS(=O)(=O)c1ccc(Br)s1)C(=O)O,-0.95
8,COc1cccc(-c2ccc(S(=O)(=O)N3CCC(C(=O)NCc4ccc5c(c4)OCO5)CC3)s2)c1,7.54
9,O=C(NCc1ccc2c(c1)OCO2)C1CCN(S(=O)(=O)c2ccc(-c3ccccc3)s2)CC1,8.21
10,CC[C@H](C)[C@H](NS(=O)(=O)c1ccc(Br)s1)C(=O)NCc1ccc(C(F)(F)F)cc1,-0.4
11,CC(C)(C)c1ccc(-c2ccc(S(=O)(=O)N3CCC(C(=O)NCc4ccc5c(c4)OCO5)CC3)s2)cc1,-8.7
12,CC[C@H](C)[C@H](NS(=O)(=O)c1ccc(Br)s1)C(=O)NCc1ccc(F)cc1,15.1
13,CC[C@H](C)[C@H](NC(=O)c1ccc([N+](=O)[O-])cc1)C(=O)NCc1ccc(F)cc1,-5.15
14,CC[C@H](C)[C@H](NC(=O)c1ccc([N+](=O)[O-])cc1)C(=O)NCc1ccccc1,-13.2
15,O=C(NCc1ccc2c(c1)OCO2)C1CCN(S(=O)(=O)c2ccc(-c3cncc4ccccc34)s2)CC1,-43.4
16,CC[C@H](C)[C@H](NC(=O)c1ccc([N+](=O)[O-])cc1)C(=O)NCc1ccc(C(F)(F)F)cc1,-4.11
17,CC[C@H](C)[C@H](NS(=O)(=O)c1cccs1)C(=O)NCc1ccc(F)cc1,-3.85

# — PubChem BioAssay AID588687 (Southern Research Specialized Biocontainment Screening …, 2011)
